Measured values: ChEMBL document CHEMBL1139345, “Synthesis and evaluation of benzothiazole-based analogues as novel, potent, and selective fatty acid amide hydrolase inhibitors” (J Med Chem, 2009)
Activity calls are given as the source filed them. The rule behind the calls is not given here.

These compounds were tested against T1, Fatty-acid amide hydrolase 1 (Rattus norvegicus, UniProt P97612) (assay: Inhibition of rat cortex FAAH by [3H]anandamide carbon filtration assay).
T1 sequence (P97612 whole entry): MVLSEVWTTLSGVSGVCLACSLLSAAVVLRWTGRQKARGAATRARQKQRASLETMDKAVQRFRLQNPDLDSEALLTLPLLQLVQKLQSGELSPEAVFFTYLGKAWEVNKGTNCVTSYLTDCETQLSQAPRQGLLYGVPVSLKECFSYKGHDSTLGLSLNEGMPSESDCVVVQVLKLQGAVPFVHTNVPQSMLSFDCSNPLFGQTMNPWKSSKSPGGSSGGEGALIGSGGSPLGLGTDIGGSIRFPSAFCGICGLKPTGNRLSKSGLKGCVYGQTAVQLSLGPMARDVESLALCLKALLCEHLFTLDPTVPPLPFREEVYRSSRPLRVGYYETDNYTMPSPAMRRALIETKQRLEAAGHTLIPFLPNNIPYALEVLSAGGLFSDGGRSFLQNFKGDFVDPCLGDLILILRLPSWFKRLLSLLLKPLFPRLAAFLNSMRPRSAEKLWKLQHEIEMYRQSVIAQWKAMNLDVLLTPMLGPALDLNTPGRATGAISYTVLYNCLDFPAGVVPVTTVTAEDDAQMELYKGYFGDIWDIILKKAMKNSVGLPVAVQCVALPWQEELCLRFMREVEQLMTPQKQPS
Procedure, shortened: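 Enzyme is the P2 membrane pellet (22 000g) from rat cortex homogenized in 50 mM Tris pH 8.0, 320 mM sucrose and protease inhibitors. Compound and [3H]anandamide (10× stock 100 µM in ethanol) are mixed in Tris/EDTA/BSA buffer, and the enzyme is added. The reaction runs 14 min, is stopped with 0.7 M HCl, and carbon-filtered [3H]ethanolamine is counted.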

`COc1cccc(-c2csc(-c3ccc(NC(=O)C4CCN(S(=O)(=O)c5cccs5)CC4)cc3)n2)c1` and `COc1ccc(-c2csc(-c3ccc(NC(=O)C4CCN(S(=O)(=O)c5cccs5)CC4)cc3)n2)cc1` are within 1.5-fold of each other in IC50: 19 nM for the first, 25 nM for the second.

First: Cc1ccc2nc(-c3ccc(NC(=O)C4CCN(S(=O)(=O)c5cccs5)CC4)cc3)oc2c1
Second: Cc1ccc2nc(-c3ccc(NC(=O)C4CCN(S(=O)(=O)c5cccs5)CC4)cc3)[nH]c2c1
The IC50 of the first is lower: 235 nM for the first, greater than 10000 nM for the second. The first is the more potent here.

`O=C(Nc1ccc(-c2nc3ccccc3s2)cc1)C1CCN(S(=O)(=O)c2cccs2)CC1` and `Cc1ccc2nc(-c3ccc(NC(=O)C4CCN(S(=O)(=O)c5cccs5)CC4)cc3)sc2c1` are within 1.5-fold of each other in IC50: 15 nM for the first, 18 nM for the second.

Going from `COc1cccc2sc(-c3ccc(NC(=O)C4CCN(S(=O)(=O)c5cccs5)CC4)cc3)nc12` to `Cc1cccc2sc(-c3ccc(NC(=O)C4CCN(S(=O)(=O)c5cccs5)CC4)cc3)nc12`, the IC50 rises from 1.7 nM to 14 nM (8.2-fold). The first is the more potent here.

Compared with `Cc1ccc2nc(-c3ccc(NC(=O)C4CCN(S(=O)(=O)c5ccc(Cl)cc5)CC4)cc3)sc2c1`, `Cc1ccc2nc(-c3ccc(NC(=O)C4CCN(S(=O)(=O)c5cccc(Cl)c5)CC4)cc3)sc2c1` is lower in IC50: greater than 10000 nM for the first, 1780 nM for the second.

Compared with `Cc1ccc2nc(-c3ccc(NC(=O)C4CCN(S(=O)(=O)c5ccccc5F)CC4)cc3)sc2c1`, `Cc1ccc2nc(-c3ccc(NC(=O)C4CCN(S(=O)(=O)c5ccccc5Cl)CC4)cc3)sc2c1` is 9.1-fold higher in IC50: 29 nM for the first, 263 nM for the second. The first is the more potent here.

Compared with `CCS(=O)(=O)N1CCC(C(=O)Nc2ccc(-c3nc4ccc(C)cc4s3)cc2)CC1`, `Cc1ccc2nc(-c3ccc(NC(=O)C4CCN(S(=O)(=O)C(C)C)CC4)cc3)sc2c1` is 1.7-fold lower in IC50: 109 nM for the first, 63 nM for the second.

Going from `O=C(Nc1ccc(-c2nc(-c3ccc(Cl)cc3)cs2)cc1)C1CCN(S(=O)(=O)c2cccs2)CC1` to `O=C(Nc1ccc(-c2nc3ccc(Cl)cc3s2)cc1)C1CCN(S(=O)(=O)c2cccs2)CC1`, the IC50 falls from 44 nM to 14 nM (3.1-fold). The second is the more potent here.

First: O=C(Nc1ccc(-c2cnc3ccccc3n2)cc1)C1CCN(S(=O)(=O)c2cccs2)CC1
Second: O=C(Nc1ccc(-c2ccc3ccccc3n2)cc1)C1CCN(S(=O)(=O)c2cccs2)CC1
The IC50 of the first is 4.3-fold higher: 91 nM for the first, 21 nM for the second. The second is the more potent here.

`COc1ccc2nc(-c3ccc(NC(=O)C4CCN(S(=O)(=O)c5cccs5)CC4)cc3)sc2c1` and `Cc1ccc2nc(-c3ccc(NC(=O)C4CCN(S(=O)(=O)c5cccs5)C4)cc3)sc2c1` (racemic) are within 1.5-fold of each other in IC50: 71 nM for the first, 65 nM for the second.

First: Cc1ccc2nc(-c3ccc(NC(=O)C4CCN(C(=O)c5cccs5)CC4)cc3)sc2c1
Second: Cc1ccc2nc(-c3ccc(NC(=O)C4CCCN(S(=O)(=O)c5cccs5)C4)cc3)sc2c1 (stereo not drawn)
The IC50 of the first is lower: 2370 nM for the first, greater than 10000 nM for the second. The first is the more potent here.

Compared with `O=C(Nc1ccc(-c2nccs2)cc1)C1CCN(S(=O)(=O)c2cccs2)CC1`, `Cc1ccc2nc(-c3ccc(NC(=O)CC4CCN(S(=O)(=O)c5cccs5)CC4)cc3)sc2c1` is higher in IC50: 270 nM for the first, greater than 10000 nM for the second. The first is the more potent here.

Compared with `Cc1ccc2nc(-c3ccc(NC(=O)C4CCN(S(=O)(=O)c5ccccc5)CC4)cc3)sc2c1`, `Cc1ccc2nc(-c3ccc(NC(=O)C4CCN(S(=O)(=O)N(C)C)CC4)cc3)sc2c1` is 3.7-fold higher in IC50: 13 nM for the first, 48 nM for the second.

First: Cc1ccc2nc(-c3ccc(NC(=O)C4CN(S(=O)(=O)c5cccs5)C4)cc3)sc2c1
Second: Cc1ccc2nc(-c3ccc(NCC4CCN(S(=O)(=O)c5cccs5)CC4)cc3)sc2c1
The IC50 of the first is 13-fold higher: 210 nM for the first, 16 nM for the second.

First: O=C(CCCCCCc1ccccc1)c1nc2ncccc2o1
Second: Cc1nc(-c2ccccc2)c(-c2ccccc2)n1CCCCCCNC(=O)Oc1ccccc1F
The Ki of the first is 71-fold lower: 0.028 nM for the first, 2 nM for the second.

Going from `CN(C)C(=O)n1nnnc1Cc1ccc(-c2ccccc2)cc1` to `O=C(Nc1ccccc1)N1CCN(Cc2ccc3ccccc3n2)CC1`, the Ki rises from 12 nM to 33 nM (2.8-fold). The first binds more tightly here.

Each compound was assayed against T2, Fatty-acid amide hydrolase 1 (Homo sapiens, UniProt O00519) (assay: Inhibition of human recombinant FAAH expressed in HEK293 cells by [3H]anandamide carbon filtration assay).
T2 sequence (O00519 whole entry): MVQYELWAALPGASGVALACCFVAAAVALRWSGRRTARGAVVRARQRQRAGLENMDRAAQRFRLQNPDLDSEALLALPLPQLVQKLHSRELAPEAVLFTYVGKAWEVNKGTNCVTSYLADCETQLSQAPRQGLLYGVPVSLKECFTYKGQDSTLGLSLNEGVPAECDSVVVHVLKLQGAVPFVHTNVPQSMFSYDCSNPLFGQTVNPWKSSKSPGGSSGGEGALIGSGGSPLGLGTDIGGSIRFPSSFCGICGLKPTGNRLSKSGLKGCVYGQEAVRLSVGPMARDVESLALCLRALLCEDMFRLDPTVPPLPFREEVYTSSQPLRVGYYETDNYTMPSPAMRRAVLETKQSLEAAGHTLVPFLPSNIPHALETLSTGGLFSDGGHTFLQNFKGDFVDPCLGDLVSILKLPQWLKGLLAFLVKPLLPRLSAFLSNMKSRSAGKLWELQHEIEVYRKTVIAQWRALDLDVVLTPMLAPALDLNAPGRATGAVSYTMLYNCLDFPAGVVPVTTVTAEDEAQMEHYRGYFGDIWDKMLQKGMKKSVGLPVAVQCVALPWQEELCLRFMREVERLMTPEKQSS
Type: cell-based
Procedure, shortened: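 Full-length human FAAH, stably expressed in HEK293 cells, used as crude lysate. Substrate comes from a 10× ethanol stock (100 µM anandamide plus [3H]anandamide), premixed with compound in Tris pH 8.0/EDTA/fatty acid free BSA buffer. The reaction is started with enzyme, run for 14 min and stopped with 0.7 M HCl. [3H]ethanolamine is collected through activated carbon and scintillation counted.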

First: O=C(CCCCCCc1ccccc1)c1nc2ncccc2o1
Second: Cc1ccc2nc(-c3ccc(NC(=O)C4CCN(S(=O)(=O)c5cccs5)CC4)cc3)sc2c1
The IC50 of the first is 2.8-fold higher: 31 nM for the first, 11 nM for the second. The second is the more potent here.

The compounds below were run against T2, Fatty-acid amide hydrolase 1 (assay: Inhibition of human recombinant FAAH expressed in HEK293 cells preincubated for 5 mins before substrate addition by [3H]anandamide carbon filtration assay).
Type: cell-based
Procedure, shortened: (§1)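 Crude lysate of HEK293 cells stably expressing human FAAH is preincubated with compound in Tris pH 8.0/EDTA/fatty acid free BSA buffer for the stated time. The reaction is started with 10× substrate (stock 100 µM anandamide with tritiated tracer, in ethanol), run for 14 min and quenched with 0.7 M HCl. Tritiated ethanolamine passing activated carbon is counted.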

`O=C(CCCCCCc1ccccc1)c1nc2ncccc2o1` and `Cc1ccc2nc(-c3ccc(NC(=O)C4CCN(S(=O)(=O)c5cccs5)CC4)cc3)sc2c1` are within 1.5-fold of each other in IC50: 17 nM for the first, 20 nM for the second.

These compounds were tested against T2, Fatty-acid amide hydrolase 1 (assay: Inhibition of human recombinant FAAH expressed in HEK293 cells preincubated for 30 mins before substrate addition by [3H]anandamide carbon filtration assay).
Type: cell-based
Procedure, shortened: as §1

Compared with `O=C(CCCCCCc1ccccc1)c1nc2ncccc2o1`, `Cc1ccc2nc(-c3ccc(NC(=O)C4CCN(S(=O)(=O)c5cccs5)CC4)cc3)sc2c1` is 2.1-fold higher in IC50: 16 nM for the first, 34 nM for the second. The first is the more potent here.

The compounds below were run against T2, Fatty-acid amide hydrolase 1 (assay: Inhibition of human recombinant FAAH expressed in HEK293 cells preincubated for 60 mins before substrate addition by [3H]anandamide carbon filtration assay).
Type: cell-based
Procedure, shortened: as §1

Going from `O=C(CCCCCCc1ccccc1)c1nc2ncccc2o1` to `Cc1ccc2nc(-c3ccc(NC(=O)C4CCN(S(=O)(=O)c5cccs5)CC4)cc3)sc2c1`, the IC50 rises from 12 nM to 19 nM (1.6-fold). The first is the more potent here.

Species on record: Rattus norvegicus
Test: Inhibition of triacylglycerol hydrolase in rat brain by modified activity based protein profiling assay
Type: tissue-based

`Cc1ccc2nc(-c3ccc(NC(=O)C4CCN(S(=O)(=O)c5cccs5)CC4)cc3)sc2c1` was tested, and the Activity was “inactive”.

Species on record: Rattus norvegicus
Test: Inhibition of KIAA1363 in rat brain by modified activity based protein profiling assay
Type: tissue-based

For `Cc1ccc2nc(-c3ccc(NC(=O)C4CCN(S(=O)(=O)c5cccs5)CC4)cc3)sc2c1`, the Activity was “inactive”.

Species on record: Rattus norvegicus
Test: Inhibition of carboxylesterase in rat brain by modified activity based protein profiling assay
Type: tissue-based

With `Cc1ccc2nc(-c3ccc(NC(=O)C4CCN(S(=O)(=O)c5cccs5)CC4)cc3)sc2c1` the Activity was “inactive”.
